Measured values reported in ChEMBL document CHEMBL1129735, “High-affinity alpha-aminobutyric acid A/benzodiazepine ligands: synthesis and structure-activity relationship studies of a new series of tetracyclic imidazoquinoxalines” (J Med Chem, 1996).

What was measured:
[1] = biological target: GABA-A receptor; anion channel; test: Displacement of [3H]flunitrazepam from GABA-A benzodiazepine receptor of rat cortical membranes; type: cell membranes, Membrane
[2] = biological target: GABA A receptor alpha-6/beta-2/gamma-2 (Rattus norvegicus, UniProt P18508+P30191+P63138); test: Displacement of [3H]-Ro- 15-4513 from alpha-6 beta2 gamma2 subunits of Rat GABA-A receptor expressed in Sf-9 insect cell membranes
[3] = biological target: GABA-A receptor; anion channel (Rattus norvegicus) (UniProt O09028+P15431+P18506+P18508+P19969+P20236+P23574+P23576+P28471+P28473+P30191+P62813+P63079+P63138+Q91ZM7+Q9ES14); test: Binding to GABA-A receptor complex relative to TBPS binding to picrotoxin convulsant site; type: functional
How it was run: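 Rat brain membranes ([…]) with 2 nM [35S]TBPS in 1 M NaCl, 10 mM Tris/HCl pH 7.4, 120 min at 24 °C; drugs added from methanol (≤0.2%, constant). Filtration read-out, nonspecific binding with 2 mM unlabeled TBPS.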

[4] = biological target: GABA A receptor alpha-6/beta-2/gamma-2 (Rattus norvegicus) (UniProt P18508+P30191+P63138); test: Displacement of [3H]-Ro- 15-4513 from alpha-6 beta2 gamma2 subunits of Rat GABA-A receptor expressed in Sf-9 insect cell membrane
How it was run: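 Sf-9 cells co-infected with baculoviruses for α6, β2 and γ2 subunits at an MOI of 3 pfu and harvested at 60 h. Membranes were made by homogenising in normal saline, then spun at 1000g and 40000g. Binding used 6 nM [3H]Ro 15-4513 with varying test ligand concentrations in normal saline, 60 min at 4 °C. Bound label was separated on glass-fibre filters and counted by scintillation.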

[5] = biological target: GABA-A receptor; alpha-1/beta-2/gamma-2 (Homo sapiens) (UniProt P14867+P47870+P18507); test: In vitro efficacy for GABA-A alpha-1-beta-2-gamma-2 subtype expressed in A293 cells in Cl- current assay; type: functional, cell-based; details: Rattus norvegicus; HEK293
How it was run: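 Stable A293 (human kidney) cells were transfected with α1, β2 and γ2 cDNAs and selected 2 weeks in 1 mg/mL G418; Northern-positive cells were used. Whole-cell patch clamp used a pipette solution of CsCl/EGTA/MgCl2/ATP/Hepes at pH 7.3 and an external normal saline at pH 7.2. GABA with or without drug was applied by U-tube for 10 s. Holding potential was -60 mV, room temperature.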

Sequence of GABA A receptor alpha-6/beta-2/gamma-2 (P18508 whole entry): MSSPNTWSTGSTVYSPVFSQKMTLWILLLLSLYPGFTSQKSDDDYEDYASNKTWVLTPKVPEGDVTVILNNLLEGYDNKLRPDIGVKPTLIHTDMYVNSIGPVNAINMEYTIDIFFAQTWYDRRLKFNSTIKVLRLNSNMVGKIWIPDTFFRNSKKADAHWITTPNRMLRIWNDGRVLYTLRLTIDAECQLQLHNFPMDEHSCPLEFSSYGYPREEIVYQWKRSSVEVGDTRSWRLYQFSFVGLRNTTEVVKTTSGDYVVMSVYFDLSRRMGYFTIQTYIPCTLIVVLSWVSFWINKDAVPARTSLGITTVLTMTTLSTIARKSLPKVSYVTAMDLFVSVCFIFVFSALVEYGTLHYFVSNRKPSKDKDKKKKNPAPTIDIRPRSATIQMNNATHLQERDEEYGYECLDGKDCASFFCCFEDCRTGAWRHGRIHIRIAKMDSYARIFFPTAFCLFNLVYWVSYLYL
Sequence of GABA A receptor alpha-6/beta-2/gamma-2 (P30191 whole entry): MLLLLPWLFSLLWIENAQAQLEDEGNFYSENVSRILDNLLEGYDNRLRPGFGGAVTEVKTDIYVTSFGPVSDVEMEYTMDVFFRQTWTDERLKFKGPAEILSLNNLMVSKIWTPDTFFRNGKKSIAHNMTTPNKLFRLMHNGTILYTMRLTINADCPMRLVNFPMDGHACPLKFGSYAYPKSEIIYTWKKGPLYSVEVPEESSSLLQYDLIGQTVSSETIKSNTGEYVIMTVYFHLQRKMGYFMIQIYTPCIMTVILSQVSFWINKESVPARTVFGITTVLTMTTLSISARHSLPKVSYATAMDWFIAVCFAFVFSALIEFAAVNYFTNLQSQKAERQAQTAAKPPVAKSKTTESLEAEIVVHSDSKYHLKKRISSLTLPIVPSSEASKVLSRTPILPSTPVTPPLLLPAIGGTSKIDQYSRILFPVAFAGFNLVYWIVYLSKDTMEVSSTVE
Sequence of GABA A receptor alpha-6/beta-2/gamma-2 (P63138 whole entry): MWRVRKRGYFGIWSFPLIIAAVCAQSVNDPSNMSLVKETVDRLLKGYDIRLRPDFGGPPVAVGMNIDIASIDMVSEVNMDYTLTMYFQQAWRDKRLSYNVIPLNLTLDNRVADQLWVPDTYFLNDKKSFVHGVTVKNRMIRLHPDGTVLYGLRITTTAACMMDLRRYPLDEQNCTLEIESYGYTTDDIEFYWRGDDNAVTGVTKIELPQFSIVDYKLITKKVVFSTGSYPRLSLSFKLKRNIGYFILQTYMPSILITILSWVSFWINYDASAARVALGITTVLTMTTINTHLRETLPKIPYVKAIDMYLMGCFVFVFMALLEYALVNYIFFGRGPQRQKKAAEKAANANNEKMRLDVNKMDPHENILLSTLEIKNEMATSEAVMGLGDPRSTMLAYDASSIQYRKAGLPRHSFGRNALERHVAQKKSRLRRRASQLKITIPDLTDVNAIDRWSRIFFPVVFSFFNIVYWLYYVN

Compound	Ki [1] [nM]	Ki [2] [nM]	Ratio [3]	inhibition [4] [%]	Activity [5]
COn1c(=O)n2c3c(cccc31)-n1cnc(-c3noc(C4CC4)n3)c1C2	7.3	> 589	0.68	36.4	0.73
O=C1CCc2cccc3c2N1Cc1c(-c2noc(C4CC4)n2)ncn1-3	2.6	> 589	0.09	0	0.07
CN1Cc2cccc3c2N(Cc2c(-c4noc(C5CC5)n4)ncn2-3)C1=O	3.7	> 589	0.08	16.3	0.5
CC(C)(C)OC(=O)N1CC(=O)N2Cc3c(-c4noc(C5CC5)n4)ncn3-c3cccc1c32	579	> 589	0.63	13.5	0.6
O=C1CCC2c3c(-c4noc(C5CC5)n4)ncn3-c3ccccc3N12 (stereo unspecified)		13.2	1.15		0.29
CN(C)C(=O)N1Cc2c(-c3noc(C4CC4)n3)ncn2-c2ccccc21 [PNU-91571]		13.2	0.69		0.68
CC(C)n1c(=O)c2c(-c3noc(C4CC4)n3)ncn2c2ccccc21 [PANADIPLON]		603			0.04
O=C1CC(c2ccccc2)c2cccc3c2N1Cc1c(-c2noc(C4CC4)n2)ncn1-3 (stereo unspecified)	25	> 589	0.88	13.6	0.88
CN1C(=O)CN=C(c2ccccc2)c2cc(Cl)ccc21 [DIAZEPAM]					1
O=C1OCc2cccc3c2N1Cc1c(-c2noc(C4CC4)n2)ncn1-3	21	> 589	0.52	14.3	0.35
O=C1CNc2cccc3c2N1Cc1c(-c2noc(C4CC4)n2)ncn1-3	19	> 589	0.58	14.7	0.39
CC1(C)CC(=O)N2Cc3c(-c4noc(C5CC5)n4)ncn3-c3cccc1c32	9.9	> 589	0.75	35	1.1
O=C1COc2cccc3c2N1Cc1c(-c2noc(C4CC4)n2)ncn1-3	2		0.35		
CC(C)N1Cc2cccc3c2N(Cc2c(-c4noc(C5CC5)n4)ncn2-3)C1=O	1.2	> 589	0.41	20.9	0.65
